Only some compounds are listed: those with a hit (about 4.7% of all), similar ones and a draw of the others.
m5-HT2A agonist – agonists of mouse serotonin 5-HT2A receptor (HTR2A); activation, % at 7.6 µM; AID 624169; 360,000 compounds, 0.66% hits; P35363; CHO-K1 mHTR2A beta-arrestin complementation, luminescence; percent of 30 µM serotonin response;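 active = activation above a run cutoff, the mean activation of all tested compounds plus 3 SD, cut at about 14% in these data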;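 note: 0% = plate median of compound wells and 100% = 30 µM serotonin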
AHR activator – activators of human aryl hydrocarbon receptor. activation, % at 5 µM. AID 2796. P35869. 320,000 compounds, 2.5% hits. AHR-responsive luciferase reporter cells, luminescence; in the data active = activation above about 47%;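 note: 0% = vehicle wells and 100% = reference agonist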
MC4R barr agon – activates human MC4R beta-arrestin recruitment. P32245. U2OS MC4R beta-arrestin complementation, luminescence; percent of melanotan II response, DMSO zero. activation, % at 8.9 µM. 360,000 compounds, 0.98% hits. AID 540308;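 active = activation above a per-plate cutoff, the mean activation of sample wells on that plate plus 3 SD, cut at about 8% in these data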
Target sequence (P32245 whole entry, looked up): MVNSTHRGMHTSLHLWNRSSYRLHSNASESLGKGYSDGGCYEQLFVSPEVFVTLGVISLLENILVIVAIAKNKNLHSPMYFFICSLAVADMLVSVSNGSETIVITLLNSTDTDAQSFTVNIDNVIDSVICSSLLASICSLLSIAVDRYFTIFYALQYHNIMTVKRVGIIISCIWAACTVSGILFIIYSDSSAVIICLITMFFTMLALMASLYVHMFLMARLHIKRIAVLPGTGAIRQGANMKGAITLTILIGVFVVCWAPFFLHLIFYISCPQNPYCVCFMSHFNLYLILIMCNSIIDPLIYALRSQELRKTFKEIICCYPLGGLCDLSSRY
GAA850 FXN act – increases GAA850 frataxin promoter reporter activity; HEK293 lucGAA850 FXN promoter luciferase reporter, 24 h; percent of 10 µM SAHA response; activation, % at 6 µM; 360,000 compounds, 0.56% hits; AID 540364;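 active = activation above the average of all compounds screened plus 3 SD, cutoff fixed separately per campaign, cut at about 7.5% in these data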;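 note: 0% = DMSO wells and 100% = 10 µM SAHA wells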
MC4R antagonist – human MC4R antagonism in cAMP assay. P32245. MC4R-expressing cells, MTII-stimulated cAMP, LANCE TR-FRET. inhibition, % at 6.5 µM. 360,000 compounds, 0.48% hits;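 active = inhibition above its plate's cutoff, the mean of tested wells on that plate plus 3 SD, cut at about 29% in these data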;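 note: 0% = Melanotan II alone and 100% = Melanotan II plus saturating MCL0020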
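Test system: U2OS cells stably expressing human melanocortin 4 receptor (MC4R); also added: Melanotan II challenge; compound: 6.5 µM single dose; timing: 30-min compound preincubation, 1-h Melanotan II challenge, 1-h detection, room temperature; signal: Eu-cAMP/anti-cAMP TR-FRET, emission 671 nm; repeats: one well per compound, no replicates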
U2OS cAMP counter – U2OS forskolin cAMP inhibition counter-screen | shares compounds with MC4R antagonist | parental U2OS, LANCE TR-FRET | inhibition, % at 6.5 µM | 1,600 compounds, 26% hits;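 active = mean inhibition over triplicates above the low-control well mean plus 3 SD, set per campaign, cut at about 13% in these data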;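 note: signal is single emission at 671 nm which falls as cellular cAMP rises; 0% = forskolin-stimulated wells and 100% = buffer without forskolin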
MC4R antag conf – human MC4R cAMP antagonism confirmation; shares compounds with MC4R antagonist; MC4R-expressing cells, MTII-stimulated cAMP, TR-FRET; inhibition, % at 6.5 µM; 1,600 compounds, 27% hits; AID 602195; in the data active = inhibition above about 29%;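 note: 0% = agonist stimulated wells alone and 100% = agonist stimulated wells plus saturating reference antagonist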
The depositor's hits bear a star; . = no result shown.

SMILES	m5-HT2A agonist	AHR activator	MC4R barr agon	GAA850 FXN act	MC4R antagonist	U2OS cAMP counter	MC4R antag conf
CCOC(=O)c1c(NC(=O)COC(=O)CCNS(=O)(=O)c2ccccc2)sc(C(=O)NC)c1C	-3.4	.	0.1	-2.3	31.2*	4.7	4.9
Cc1ccc(OCc2nnc(SCC(=O)NC3CCCCC3)n2C)cc1	-1.4	0.2	-1.0	0.7	-2.9	.	.
CS(=O)(=O)c1ccc(C(=O)OCC(=O)NC23CC4CC(CC(C4)C2)C3)cc1[N+](=O)[O-]	3.3	-2.2	-4.3	12.3*	50.0*	3.6	62.3*
COc1ccccc1CNC(=O)c1oc2ccc(S(=O)(=O)N3CCCC3)cc2c1C	0.1	23.4	-0.5	0.1	29.3*	4.4	11.7
COc1ccc(N2CCN(CCC(=O)c3ccc4ccccc4c3)CC2)cc1	1.3	1.5	-1.1	1.4	28.7*	7.3	2.7
COc1ccc(C(=O)CCN2CCC(C)CC2)cc1	4.0	3.1	-1.9	1.6	31.4*	9.4	16.6
CN(C(=O)COC(=O)c1ccccc1C(=O)c1ccccc1)c1ccccc1	3.6	-0.3	-0.2	-2.5	1.6	.	.
CCOC(=O)/C(=C/C=C1\Sc2ccccc2N1CC)C(C)=O	0.5	45.7	-0.8	4.4	-18.4	.	.
Cc1nn(CC(=O)NNC(=O)c2ccccc2F)c([N+](=O)[O-])c1Br	-0.6	-0.4	3.3	-0.4	37.2*	1.5	-12.2
O=C(Nc1ccccc1N1CCCCC1)c1ccc(Cl)c([N+](=O)[O-])c1	3.5	43.8	1.4	3.5	41.1*	3.4	51.3*
CC(C)(C)Cc1c(-c2ccc(Cl)cc2)nc2ccc(Cl)cn12	-2.0	.	1.2	0.9	13.3	.	.
Brc1ccc(-c2nn3c(-c4ccco4)nnc3s2)o1	0.7	-9.8	-3.4	-1.4	44.5*	26.0*	38.6*
c1ccc(COc2ccc(-c3cc4nc(NCCN5CCOCC5)ccn4n3)cc2)cc1	-6.4	.	2.0	-2.8	33.4*	3.2	20.0
O=C(NCC1CCN(Cc2ccccc2F)CC1)Nc1cccc(Br)c1	-12.5	-1.4	0.5	-0.1	0.7	.	.
CC(=O)Nc1ccc2nc(NC(=O)c3cccnc3)sc2c1	7.1	5.9	-0.9	2.4	3.6	.	.
N#C/C(=C\c1ccc(OC(F)F)cc1)C(=O)N1CCCCC1	-1.1	0.6	-0.4	3.6	31.7*	-4.2	-5.6
CCc1ccccc1OCC(=O)Nc1cc(S(=O)(=O)N2CCOCC2)ccc1N1CCCCC1	-3.5	.	-1.1	2.1	16.6	.	.
Cc1ccccc1-n1c(SCC(=O)Nc2c(C)cccc2C)nc(O)cc1=O	1.4	-1.8	1.8	0.8	33.5*	4.1	-7.9
COCCCC1CCN(Cc2nc(-c3ccccc3)no2)CC1	0.3	6.1	1.5	1.6	29.9*	-0.4	-7.0
CC1CCN(C(=O)c2ncn3c2c(=O)[nH]c2ccc(Br)cc23)CC1	1.6	.	0.9	-3.4	-1.8	.	.
COC(=O)N/N=C/c1cn(CCOc2ccc(OC)cc2)c2ccccc12	7.1	22.3	-0.1	-0.3	11.6	.	.
N#Cc1cccc(NC(=O)CSc2nnc(C3CC3)n2C2CC2)c1	3.3	-5.9	-2.5	1.6	7.2	.	.
COc1ccc(CC2(CO)CCN(Cc3cnn(C)c3C)CC2)cc1	-2.2	-0.8	-0.8	-1.0	29.7*	-2.9	-14.3
CCN(CC)c1ccc(/C=N/NC(=O)Nc2ccccc2)cc1	4.5	37.8	0.1	3.3	7.2	.	.
COc1ccc(NC(=O)CN2C(=O)C(C)SC(C)C2=O)cc1 (stereo not given)	-0.8	1.1	-3.3	-0.1	31.3*	2.6	0.9
Cc1cccc(Nc2ncnc3ccccc23)c1	-5.5	6.4	-1.9	-0.1	-1.5	.	.
CCOC(=O)N1CCN(CCC(=O)c2ccc(OC)cc2)CC1	2.4	2.3	-4.3	-0.1	33.5*	10.2	21.6

Compound activity: PubChem BioAssay, The Scripps Research Institute Molecular Screening Center
